# Measurements: ChEMBL document CHEMBL3763137, “Design and synthesis of novel 4'-demethyl-4-deoxypodophyllotoxin derivatives as potential anticancer agents” (Bioorg Med Chem Lett, 2016)
# The source made the active and inactive calls. No cut-off for these calls is given here.
# Tests used:
# [1] = Cell cycle arrest in human MGC803 cells assessed as accumulation at G2/M phase after 24 hrs by propidium iodide staining based flow cytometric analysis; type: functional; details: MGC-803
# In short: (§1)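 MGC-803 cells were exposed for 24 h to 0 (untreated), 10, 20 or 40 µM. The percentage of cells in each cell-cycle phase was measured by flow cytometry. Values are mean ± SD of three independent experiments, with P compared to control.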
# [2] = Antiproliferative activity against human HCT116 cells after 48 hrs by MTT assay; type: functional, cell-based; details: HCT-116, 48 h
# In short: (§2)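 Human cancer cells (HCT-116, HepG2 or MGC-803) incubated with compound for 48 h. Viability read by MTT assay. IC50 taken from dose-response curves. Mean ± SD of three separate assays.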
# HepG2 [3] = experiment: Antiproliferative activity against human HepG2 cells after 48 hrs by MTT assay; type: functional, cell-based; details: HepG2, 48 h; in short: as §2
# Mus musculus [4] = experiment: Toxicity in ICR mouse xenografted with human HepG2 cells assessed as body weight at 1 mg/kg, iv administered every 2 days measured on day 1 (reference value: 21 +/- 0.89 g); type: organism-based; details: in vivo, 48 h
# [5] = Cell cycle arrest in human MGC803 cells assessed as accumulation at G2/M phase at 20 uM after 24 hrs by propidium iodide staining based flow cytometric analysis (reference value: 1.89 %); type: functional; details: MGC-803; in short: as §1
# HepG2 [6] = experiment: Antitumor activity against human HepG2 cells xenografted in iv dosed ICR mouse assessed as tumor retardation effect administered every 2 days measured after 14 days; type: functional, organism-based
# [7] = Cell cycle arrest in human MGC803 cells assessed as decrease in cell level at G1 phase after 24 hrs by propidium iodide staining based flow cytometric analysis; type: functional; details: MGC-803; in short: as §1
# [8] = Cell cycle arrest in human MGC803 cells assessed as accumulation at S phase at 40 uM after 24 hrs by propidium iodide staining based flow cytometric analysis (reference value: 20.52 %); type: functional; details: MGC-803; in short: as §1
# [9] = Cell cycle arrest in human MGC803 cells assessed as accumulation at G0/G1 phase at 10 uM after 24 hrs by propidium iodide staining based flow cytometric analysis (reference value: 77.59 %); type: functional; details: MGC-803; in short: as §1
# [10] = Cell cycle arrest in human MGC803 cells assessed as accumulation at G2/M phase at 40 uM after 24 hrs by propidium iodide staining based flow cytometric analysis (reference value: 1.89 %); type: functional; details: MGC-803; in short: as §1
# Mus musculus [11] = experiment: Toxicity in ICR mouse xenografted with human HepG2 cells assessed as body weight at 2 mg/kg, iv administered every 2 days measured on day 1 (reference value: 21 +/- 0.89 g); type: organism-based; details: in vivo, 48 h
# [12] = Upregulation of p21 expression in human MGC803 cells at 10 to 40 uM after 24 hrs by Western blot analysis; type: functional, cell-based; details: MGC-803
# In short: (§3)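 MGC-803 cells were incubated for 24 h at 0, 10, 20 or 40 µM. Levels of cyclin A, cyclin B, CDK1, cdc25c and p21 were detected by Western blot with specific antibodies, with P compared to 0 µM.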
# Mus musculus [13] = experiment: Toxicity in ICR mouse xenografted with HepG2 cells assessed as body weight at 2 mg/kg, iv administered every 2 days measured on day 14 (reference value: 30.10 +/- 2.39 g); type: organism-based; details: in vivo, 48 h
# Mus musculus [14] = experiment: Toxicity in ICR mouse xenografted with HepG2 cells assessed as body weight at 4 mg/kg, iv administered every 2 days measured on day 14 (reference value: 30.10 +/- 2.39 g); type: organism-based; details: in vivo, 48 h
# [15] = Antiproliferative activity against human MGC803 cells after 48 hrs by MTT assay; type: functional, cell-based; details: MGC-803, 48 h; in short: as §2
# [16] = Cell cycle arrest in human MGC803 cells assessed as accumulation at G2/M phase at 10 uM after 24 hrs by propidium iodide staining based flow cytometric analysis (reference value: 1.89 %); type: functional; details: MGC-803; in short: as §1
# HepG2 [17] = experiment: Antitumor activity against human HepG2 cells xenografted in ICR mouse assessed as tumor growth inhibition at 2 mg/kg, iv administered every 2 days measured after 14 days relative to control; type: functional; details: read-out: TGI
# In short: (§4)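 HepG2 xenografts established in ICR mice, then randomized into four groups (n = 10 each). Compound given intravenously every two days; control group received vehicle at 0.4 mL/mouse. Tumors weighed after two weeks (day 14); inhibitory ratio calculated versus vehicle control. Body weights recorded on days 1 and 14.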
# [18] = Downregulation of CDK2 expression in human MGC803 cells at 10 to 40 uM after 24 hrs by Western blot analysis; type: functional, cell-based; details: MGC-803
# Mus musculus [19] = experiment: Toxicity in ICR mouse xenografted with human HepG2 cells assessed as body weight at 4 mg/kg, iv administered every 2 days measured on day 1 (reference value: 21 +/- 0.89 g); type: organism-based; details: in vivo, 48 h
# [20] = Downregulation of cdc25c expression in human MGC803 cells at 10 to 40 uM after 24 hrs by Western blot analysis; type: functional, cell-based; details: MGC-803; in short: as §3
# [21] = Downregulation of CDK1 expression in human MGC803 cells after 24 hrs by Western blot analysis; type: functional, cell-based; details: MGC-803; in short: as §3
# [22] = Downregulation of cyclin B expression in human MGC803 cells after 24 hrs by Western blot analysis; type: functional, cell-based; details: MGC-803; in short: as §3
# [23] = Cell cycle arrest in human MGC803 cells assessed as accumulation at G0/G1 phase at 20 uM after 24 hrs by propidium iodide staining based flow cytometric analysis (reference value: 77.59 %); type: functional; details: MGC-803; in short: as §1
# [24] = Cell cycle arrest in human MGC803 cells assessed as accumulation at S phase at 10 uM after 24 hrs by propidium iodide staining based flow cytometric analysis (reference value: 20.52 %); type: functional; details: MGC-803; in short: as §1
# HepG2 [25] = experiment: Antitumor activity against human HepG2 cells xenografted in ICR mouse assessed as tumor growth inhibition at 4 mg/kg, iv administered every 2 days measured after 14 days relative to control; type: functional; details: read-out: TGI; in short: as §4
# [26] = Cell cycle arrest in human MGC803 cells assessed as accumulation at S phase at 20 uM after 24 hrs by propidium iodide staining based flow cytometric analysis (reference value: 20.52 %); type: functional; details: MGC-803; in short: as §1
# HepG2 [27] = experiment: Antitumor activity against human HepG2 cells xenografted in ICR mouse assessed as tumor growth inhibition at 1 mg/kg, iv administered every 2 days measured after 14 days relative to control; type: functional; details: read-out: TGI; in short: as §4
# [28] = Cell cycle arrest in human MGC803 cells assessed as accumulation at G0/G1 phase at 40 uM after 24 hrs by propidium iodide staining based flow cytometric analysis (reference value: 77.59 %); type: functional; details: MGC-803; in short: as §1
# [29] = Downregulation of cyclin A expression in human MGC803 cells after 24 hrs by Western blot analysis; type: functional, cell-based; details: MGC-803; in short: as §3
# Mus musculus [30] = experiment: Toxicity in ICR mouse xenografted with HepG2 cells assessed as body weight at 1 mg/kg, iv administered every 2 days measured on day 14 (reference value: 30.10 +/- 2.39 g); type: organism-based; details: in vivo, 48 h
smiles,measurement,setting,value
COc1cc([C@@H]2c3cc4c(cc3C[C@H]3COC(=O)[C@@H]32)OCO4)cc(OC)c1OCC(=O)Nc1ccccc1F,Activity,[1],Dose-dependent effect
same,IC50,[2],2.2 µM
same,IC50,HepG2 [3],1.08 µM
same,Activity,Mus musculus [4],20.82 g
same,Activity,[5],72.3%
same,Activity,HepG2 [6],Dose-dependent effect
same,Activity,[7],Dose-dependent effect
same,Activity,[8],22.7%
same,Activity,[9],41.9%
same,Activity,[10],75.5%
same,Activity,Mus musculus [11],20.91 g
same,Activity,[12],Active
same,Activity,Mus musculus [13],28.36 g
same,Activity,Mus musculus [14],27.2 g
same,IC50,[15],0.22 µM
same,Activity,[16],7.29%
same,inhibition in vivo at 2 mg/kg,HepG2 [17],26.6%
same,Activity,[18],inactive
same,Activity,Mus musculus [19],21.3 g
same,Activity,[20],Active
same,Activity,[21],Dose-dependent effect
same,Activity,[22],Dose-dependent effect
same,Activity,[23],7.22%
same,Activity,[24],50.8%
same,inhibition in vivo at 4 mg/kg,HepG2 [25],45.6%
same,Activity,[26],20.5%
same,inhibition in vivo at 1 mg/kg,HepG2 [27],6.09%
same,Activity,[28],1.8%
same,Activity,[29],Dose-dependent effect
same,Activity,Mus musculus [30],29.09 g
COc1cc([C@@H]2c3cc4c(cc3C[C@H]3COC(=O)[C@@H]32)OCO4)cc(OC)c1OCC(=O)Nc1c(C)cccc1Cl,IC50,[2],> 10 µM
same,IC50,HepG2 [3],> 10 µM
same,IC50,[15],6.16 µM
COc1cc([C@@H]2c3cc4c(cc3C[C@H]3COC(=O)[C@@H]32)OCO4)cc(OC)c1OCC(=O)Nc1cccc(Cl)c1,IC50,[2],2.68 µM
same,IC50,HepG2 [3],2.97 µM
same,IC50,[15],1.24 µM
COc1cc([C@@H]2c3cc4c(cc3C[C@H]3COC(=O)[C@@H]32)OCO4)cc(OC)c1OCC(=O)Nc1ccccc1Cl,IC50,[2],> 10 µM
same,IC50,HepG2 [3],> 10 µM
same,IC50,[15],> 10 µM
COc1cc([C@@H]2c3cc4c(cc3C[C@H]3COC(=O)[C@@H]32)OCO4)cc(OC)c1OCC(=O)Nc1cccc([N+](=O)[O-])c1,IC50,[2],3.2 µM
same,IC50,HepG2 [3],> 10 µM
same,IC50,[15],2.82 µM
COc1cc([C@@H]2c3cc4c(cc3C[C@H]3COC(=O)[C@@H]32)OCO4)cc(OC)c1OCC(=O)Nc1ccccc1,IC50,[2],> 10 µM
same,IC50,HepG2 [3],> 10 µM
same,IC50,[15],2.54 µM
COc1cc([C@@H]2c3cc4c(cc3[C@@H](O[C@@H]3O[C@@H]5CO[C@@H](C)O[C@H]5[C@H](O)[C@H]3O)[C@H]3COC(=O)[C@H]23)OCO4)cc(OC)c1O [ETOPOSIDE],IC50,[2],1.7 µM
same,IC50,HepG2 [3],5.62 µM
same,IC50,[15],> 10 µM
COc1cc([C@@H]2c3cc4c(cc3C[C@H]3COC(=O)[C@@H]32)OCO4)cc(OC)c1OCC(=O)Nc1cccc(F)c1,IC50,[2],> 10 µM
same,IC50,HepG2 [3],> 10 µM
same,IC50,[15],> 10 µM
COc1cc([C@@H]2c3cc4c(cc3C[C@H]3COC(=O)[C@@H]32)OCO4)cc(OC)c1OCC(=O)Nc1ccccc1[N+](=O)[O-],IC50,[2],> 10 µM
same,IC50,HepG2 [3],> 10 µM
same,IC50,[15],> 10 µM
COc1ccc(NC(=O)COc2c(OC)cc([C@@H]3c4cc5c(cc4C[C@H]4COC(=O)[C@@H]43)OCO5)cc2OC)cc1,IC50,[2],> 10 µM
same,IC50,HepG2 [3],> 10 µM
same,IC50,[15],> 10 µM
COc1cc([C@@H]2c3cc4c(cc3C[C@H]3COC(=O)[C@@H]32)OCO4)cc(OC)c1OCC(=O)Nc1ccccc1C,IC50,[2],> 10 µM
same,IC50,HepG2 [3],7.8 µM
same,IC50,[15],4.05 µM
